From ChEMBL document CHEMBL4339255, “Dimeric Pyranonaphthoquinone Glycosides with Anti-HIV and Cytotoxic Activities from a Soil-Derived Streptomyces” (J Nat Prod, 2019) come the findings set out here.

SMILES strings stand for the structures.

The subject of one data set is HL-60. Nature of the data set: Cytotoxicity in human HL60 cells assessed as reduction in cell viability incubated for 72 hrs by MTS assay. The format is functional, cell-based. Conditions: HL-60, 72 h. The gist of the method: (§1)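 Cells plated at 5 × 10^3 per well, left 24 h, then given a range of sample concentrations from DMSO solutions, in triplicate; DMSO-only negative controls, paclitaxel and cisplatin positive controls. After 72 h exposure, MTS added for 2 h at 37 °C, absorbance read at 492 nm, IC50 by the Reed and Muench method.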
(In general: Formazan colour is commonly taken as a measure of viable cells.)

A further data set relates to MCF7. Briefly: Cytotoxicity in human MCF7 cells assessed as reduction in cell viability incubated for 72 hrs by MTS assay. Conditions: MCF7, 72 h. Type of data set: functional, cell-based. In short, it runs like this: as §1
A short description of data set [1]: Toxicity in human C8166 cells assessed as reduction in cell viability incubated for 72 hrs by MTT assay. Type of data set: cell-based.
The nature of data set [2]: Therapeutic index, ratio of CC50 for toxicity in C8166 cells to EC50 for antiviral activity against HIV1 3B infected in human C8166 cells. The format is cell-based. As to conditions: read-out: Ratio CC50/EC50.
Data set [3] deals with Human immunodeficiency virus 1. Nature of the data set: Antiviral activity against HIV1 3B infected in human C8166 cells assessed as inhibition of syncytial cell formation incubated for 72 hrs. The format is functional, organism-based. Conditions: Human immunodeficiency virus 1, 3B, C8166, 72 h.

With `COC(=O)C[C@H]1C[C@@]2(S[C@@]34C[C@H](CC(=O)O[C@H]5O[C@@H](C(=O)OC)[C@H](O)[C@@H](O)[C@@H]5O)O[C@@H](C)[C@@]3(O)C(=O)c3c(O)cccc3C4=O)C(=O)c3cccc(O)c3C(=O)[C@]2(O)[C@H](C)O1`, the IC50 (usually the point on the concentration scale where inhibition reaches its midpoint) with HL-60 was found to be 16.1 µM; in the data set with MCF7 it was 3.4 µM.
Consider `COC(=O)C[C@H]1C[C@@]2(S[C@@]34C[C@H](CC(=O)OC)O[C@@H](C)[C@@]3(O)C(=O)c3c(O[C@H]5O[C@@H](C(=O)O)[C@H](O)[C@@H](O)[C@@H]5O)cccc3C4=O)C(=O)c3cccc(O)c3C(=O)[C@]2(O)[C@H](C)O1`, for which, in data set [1], the CC50 – broadly, the concentration that lowers cell viability or growth by half – at 72 h is > 100 µM. Also, in data set [2], the selectivity ratio is > 2.2. The EC50 (in general, the concentration giving half of the maximal effect) in data set [3] was 44.7 µM.
On the same counts, the results for `COC(=O)C[C@H]1C[C@@]2(S[C@@]34C[C@H](CCO[C@H]5O[C@@H](C(=O)O)[C@H](O)[C@@H](O)[C@@H]5O)O[C@@H](C)[C@@]3(O)C(=O)c3c(O)cccc3C4=O)C(=O)c3cccc(O)c3C(=O)[C@]2(O)[C@H](C)O1` are 56.4 µM, 5.9 and 9.6 µM.
In the case of `CC(=O)O[C@H]1C(=O)[C@@]2(C)[C@H]([C@H](OC(=O)c3ccccc3)[C@]3(O)C[C@H](OC(=O)[C@H](O)[C@@H](NC(=O)c4ccccc4)c4ccccc4)C(C)=C1C3(C)C)[C@]1(OC(C)=O)CO[C@@H]1C[C@@H]2O` [PACLITAXEL], the IC50 in the data set with HL-60 and in the data set with MCF7 was < 0.008 µM throughout.
Consider `COC(=O)C[C@H]1C[C@@]2(S[C@@]34C[C@H](CC(=O)O[C@H]5OC(C(=O)O)=C[C@@H](O)[C@@H]5O)O[C@@H](C)[C@@]3(O)C(=O)c3c(O)cccc3C4=O)C(=O)c3cccc(O)c3C(=O)[C@]2(O)[C@H](C)O1`, for which the half-inhibitory concentration (IC50) with HL-60 came out at 9.9 µM; in the data set with MCF7, 1.4 µM. Besides, the CC50 at 72 h in data set [1] was found to be 63.7 µM. Also, the selectivity ratio in data set [2] stood at 22.5. The EC50 in data set [3] was determined as 2.8 µM.
For `Nc1ccn([C@@H]2CS[C@H](CO)O2)c(=O)n1` [LAMIVUDINE], in data set [1], the CC50 at 72 h was > 1000 µM. Also, the selectivity ratio in data set [2] is > 2910. Further, in data set [3], the EC50 came out at 0.3 µM.
For the compound `COC(=O)C[C@H]1C[C@@]2(S[C@@]34C[C@H](CC(=O)O[C@H]5O[C@@H](C(=O)O)[C@H](O)[C@@H](O)[C@@H]5O)O[C@@H](C)[C@@]3(O)C(=O)c3c(O)cccc3C4=O)C(=O)c3cccc(O)c3C(=O)[C@]2(O)[C@H](C)O1`, the CC50 at 72 h in data set [1] came to 52 µM. In addition, the selectivity ratio in data set [2] is 5.4. The EC50 in data set [3] amounted to 9.6 µM.
Take `COC(=O)C[C@H]1C[C@@]2(S[C@@]34C[C@H](CCO[C@H]5O[C@@H](C(=O)OC)[C@H](O)[C@@H](O)[C@@H]5O)O[C@@H](C)[C@@]3(O)C(=O)c3c(O)cccc3C4=O)C(=O)c3cccc(O)c3C(=O)[C@]2(O)[C@H](C)O1`: the IC50 was found to be 14.9 µM in the data set on HL-60 and 3.4 µM in the data set with MCF7. The CC50 at 72 h in data set [1] was 36.4 µM. Moreover, the selectivity ratio in data set [2] was 4.2. For the same compound, the EC50 in data set [3] worked out at 8.6 µM.
